Compound activity as filed in PubChem.
The list is a sample of the results.
Apaf-1 act: activates human Apaf-1 apoptosome | Apaf-1 apoptosome caspase-3 activation, DEVD-Rh110 fluorescence; stronger effect = lower value | activity change, negative = activation, % at 20 µM | 330,000 tested, 0.31% active;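 active means activity change at or below -40% at 20 µM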
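System: Reconstituted apoptosome of Apaf-1, cytochrome c, caspase-9, procaspase-3 | Reagent: dATP, cytochrome c, and (Z-DEVD)2-Rh110 caspase-3 substrate | Times: 30 min compound preincubation and 50 min reaction, both room temperature | Detection: Caspase-3-released Rh110 fluorescence, 540 nm emission, 480 nm excitation | Measure: Caspase-3 activity via Apaf-1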
An asterisk follows results filed as active.

SMILES | Apaf-1 act
Cc1ccccc1N=Cc1cccc(O)c1O | 74
CC(NC(=O)CC1CCCCC1)c1ccccc1 (stereo unspecified) | -109*
Cc1[nH]n(-c2ccccc2)c(=O)c1/C=N/NC(=O)c1ccc(O)cc1O | 73
Cc1cc2cc(CNC(=O)c3ccc(S(=O)(=O)N(C)C)cc3)ccc2n1C | 45
O=C(/C=C/c1ccc(O)c(O)c1)O[C@@H]1C[C@](O)(C(=O)O)C[C@@H](O)[C@H]1O | -3
CCCNC(=O)OC[C@H]1O[C@H](CCO/N=C(\C)CCN2CCc3nc(-c4ccccc4)c(-c4ccccc4)cc3C2)C=C[C@@H]1Oc1ccc(OC)cc1 | 53
OCCNC(=S)Nc1ccc2nsnc2c1 | 97
O=C(NCCO)c1ccc2nc(-c3ccco3)c(-c3ccco3)nc2c1 | 78
CCc1cc(CNC(=O)c2ccc(OC3CCN(CCc4ccccc4)CC3)cc2)on1 | -41*
O=C1Cc2cc(S(=O)(=O)N3CCNCC3)ccc2N1 | 40
CC(C)OCCCNC1=C(Cl)C(=O)c2ccccc2C1=O | 53
CCCCC[n+]1ccn(C2=C([O-])c3ccccc3C(=O)/C2=N\S(=O)(=O)c2ccc(Cl)cc2)c1 | 70
COC(=O)CCC(=O)OC1(C)C(=O)C=C2C=C(C3CC3)N(C3CC3)C=C2C1=O (stereo unspecified) | 54
COc1cccc(-c2sc3ccccc3c2-c2ccc(OCCN3CCCCC3)cc2)c1 | 64
C[C@H](CO)N1C[C@H](C)[C@@H](CN(C)Cc2ccc(Cl)c(Cl)c2)Oc2c(NC(=O)CCC(F)(F)F)cccc2C1=O | 46
c1coc(-c2nc(-c3ccco3)c(-c3ccco3)nc2-c2ccco2)c1 | 63
c1ccc([C@H]2CNCCN2CCc2cccc3ccccc23)cc1 | 55
O=C1C(Nc2ccccc2)=C(N2CCCCC2)C(=O)c2ccccc21 | 93
C=C(C)C(=O)Nc1ccc2c(c1)OCCOCCOCCO2 | -447*
COc1ccc(NC(=O)CN2C(=O)S/C(=C/c3cccn3-c3ccc(C(=O)O)cc3)C2=O)cc1 | -240*
CCCCN1CC[C@H]2C=CC[C@@H](C(=O)N3CCOCC3)[C@H]2C1=O | -437*
O=C(NCC(c1ccco1)N1CCCC1)c1cccc(S(=O)(=O)Nc2ccc(Br)cc2)c1 (stereo unspecified) | 59
CC(CS(=O)(=O)c1ccc2c(c1)NC(=O)CS2)C(=O)NCc1ccccc1Cl (stereo unspecified) | -158*
O=C(NC(Cc1ccc2c(c1)OCO2)C(=O)NC(Cc1ccccc1)C(=O)O)c1ccccc1 (stereo unspecified) | -42*
CCN1CCN(S(=O)(=O)c2ccc(Cl)c(C(=O)N(C)Cc3cccc(Cl)c3Cl)c2)CC1 | 43
SMILES | Apaf-1 act
C=C(C)C(=O)Nc1cccc(C2=NOC3(C2)C[C@@H](C(N)=O)N(C(=O)c2ccc(OC)cc2)C3)c1 (stereo partly specified) | -340*
COc1ccc(/C=C2/C(=O)N(c3ccccc3)N=C2C)cc1OC | 96
Cc1ccc(N(CC2=NCCN2)c2cccc(O)c2)cc1 | -2
CCOC(=O)Nc1ccc2c(c1)N(C(=O)OCCN(C)C)c1ccccc1CC2 | -1
C=CCN(CC=C)C(=S)Nc1ccc2nsnc2c1 | 96
O=[N+]([O-])c1ccc(C=Nc2cccc3ccccc23)s1 | 68
CCN1CCCC1CNC(=O)C1CCN(Cc2nc(-c3cccc(Br)c3)oc2C)CC1 (stereo unspecified) | -90*
CCCCCCCCCn1c2c(c(=N)c3c1CCC3)CCCC2 | 51
Cc1ccc(C(=O)c2c(C)oc3c2C(=O)C(=O)c2ccccc2-3)cc1 | 88
c1ccc2c(NCCCN3CCOCC3)c3ccccc3nc2c1 | -63*
COc1ccc(Cn2c(N)c(C#N)c3nc4ccccc4nc32)cc1 | 50
CC(C)Cn1c(N)c(C(=O)COC(=O)C2CCCCC2)c(=O)n(C)c1=O | 43
CCOC(=O)N1CCc2c(sc3c2C(=O)NC(c2ccccc2)N3)C1 (stereo unspecified) | 81
N#Cc1cc2ccc(N3CCOCC3)cc2cc1C#N | 82
CCCCCCCCCCCCN1[C@@H](CC(=O)O)c2cc(C(F)(F)F)ccc2S1(=O)=O | 41
C/C(=C\C(=S)Nc1ccccc1)Nc1cccc2ccccc12 | 97
COc1ccc(NC(=O)CCCCCN2C(=O)c3cccc([N+](=O)[O-])c3C2=O)c(OC)c1 | 41
Fc1ccc(-[n+]2nc(Nc3ccccc3)sc2-c2c3ccccc3cc3ccccc23)cc1 | 42
c1cc2c3c(cccc3c1)NC1(CCC3(CC1)Nc1cccc4cccc(c14)N3)N2 | 40
Cc1cc(C)c(C2=CC(c3ccccc3)n3ncnc3N2)cc1C (stereo unspecified) | -215*
Cc1cc(C)c(S(=O)(=O)/N=C2\C=C(Nc3ccc(C(=O)O)cc3)C(=O)c3ccccc32)c(C)c1 | 89
COc1ccc(CN=Cc2[nH]c3ccc(Br)c(Cl)c3c2O)cc1 | 45
CCCCC[n+]1ccn(C2=C([O-])c3ccccc3C(=O)/C2=N\S(=O)(=O)c2ccc(Br)cc2)c1 | 61
